Experimental data from ChEMBL document CHEMBL1795218, “Selective bone targeting 5-fluorouracil prodrugs: synthesis and preliminary biological evaluation” (Bioorg Med Chem, 2011).
Active and inactive are the calls of the source. The rule behind the calls is not given here. Residues, ends and D or L forms follow the SMILES beside them. *: point of attachment. Acetyl(5-fluorouracil-1-yl) = O=C(Cn1cc(F)c(=O)[nH]c1=O)*; X1 = O=C(CCC(=O)*)OCn1cc(F)c(=O)[nH]c1=O

What was measured:
Hydroxyapatite [1] = test: Binding affinity to bone mineral hydroxyapatite assessed as binding index after 0.5 hrs by UV-spectrophotometer analysis relative to 5-fluorouracil; parameters: concentration or dose not given beside the values
Hydroxyapatite [2] = test: Binding affinity to bone mineral hydroxyapatite assessed as binding index after 24 hrs by UV-spectrophotometer analysis relative to 5-fluorouracil; parameters: concentration or dose not given beside the values
Summary of the method: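 Hydroxyapatite (25 mg/ml) added to 5 ml conjugate solutions at 500 µg/ml (C0). Sonicated 5 min, then held in a 37 °C water bath for […] or over 24 h. Unbound conjugate read by UV at 254 nm against an absorbance–concentration calibration line. Tetracycline as positive control. Binding index given as mean ± SD, n = 3.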

Plasma [3] = test: Prodrug activation in 50% human plasma assessed as 5-fluorouracil release after 60 hrs by RP-HPLC analysis; format: cell-free
Summary of the method: (§1)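 Conjugates incubated at 37 °C in PBS pH 7.4 or in 50% (v/v in PBS) human plasma, with a little DMSO added for solubility. Released 5-FU measured by RP-HPLC at 1.0 mL/min, detection at 256 nm, 25 °C.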

HeLa [4] = test: Cytotoxicity against human HeLa cells after 3 days by MTT assay in presence of 50% human plasma; format: functional, cell-based
Summary of the method: (§2)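 MG-63 or HeLa cells plated at 5×10³ cells/well. Exposed to conjugates at 1–64 µM (5-FU-equivalent), with or without human plasma, for 72 h under 5% CO₂. MTT then added for 2 h and absorbance read at 490 nm. Mean and SD of three independent experiments.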

Plasma [5] = test: Prodrug activation in 50% human plasma assessed as 5-fluorouracil release after 5 days by RP-HPLC analysis; format: cell-free; details: 120 h; summary of the method: as §1
Femur [6] = test: Biodistribution in po dosed mouse femur after 1 hr; format: ADME, organism-based; details: in vivo
Summary of the method: (§3)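 Mice dosed orally. At 1 h or 12 h, kidney, liver, femur and blood collected. Organs rinsed in cold saline, blotted, extracted with methanol, diluted and centrifuged before analysis. Mean and SD of three independent experiments.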

MG-63 [7] = test: Cytotoxicity against human MG63 cells after 3 days by MTT assay in presence of 50% human plasma; format: functional, cell-based; summary of the method: as §2
MG-63 [8] = test: Cytotoxicity against human MG63 cells after 3 days by MTT assay; format: functional, cell-based; details: MG-63, 72 h; summary of the method: as §2
Mus musculus = species on record: Mus musculus; test: Cmax in mouse; format: ADME, organism-based; details: in vivo
[9] = Half life in mouse; format: ADME, organism-based; details: in vivo
[10] = Apparent volume of distribution in mouse; format: ADME, organism-based; details: in vivo, read-out: Vz
Femur [11] = test: Biodistribution in po dosed mouse femur after 12 hrs; format: ADME, organism-based; details: in vivo; summary of the method: as §3
[12] = AUC in mouse; format: ADME, organism-based; details: plasma
HeLa [13] = test: Cytotoxicity against human HeLa cells after 3 days by MTT assay; format: functional, cell-based; details: 72 h; summary of the method: as §2
[14] = Prodrug activation in phosphate buffered saline at pH 7.4 assessed as 5-fluorouracil release after 5 days by RP-HPLC analysis; details: buffer, pH 7.4, 120 h; summary of the method: as §1
[15] = Prodrug activation in phosphate buffered saline at pH 7.4 assessed as 5-fluorouracil release after 60 hrs by RP-HPLC analysis; details: buffer, pH 7.4, 60 h; summary of the method: as §1

Structure (SMILES)	Activity (Hydroxyapatite [1]) [%]	Activity (Hydroxyapatite [2]) [%]	Activity (Plasma [3]) [%]	Activity (HeLa [4])	Activity (Plasma [5]) [%]	Drug uptake (Femur [6])	Activity (MG-63 [7])	IC50 (MG-63 [8]) [µM]	Cmax (Mus musculus) [µg/mL]	half-life [9] [h]	Vd [10] [L/kg]	Drug uptake (Femur [11])	AUC [12] [ng·h/mL]	IC50 (HeLa [13]) [µM]	Activity [14] [%]	Activity [15] [%]
CN(C)[C@@H]1C(O)=C(C(N)=O)C(=O)[C@@]2(O)C(O)=C3C(=O)c4c(O)cccc4[C@@](C)(O)[C@H]3C[C@@H]12	24.1	56.2	–	–	–	–	–	–	–	–	–	–	–	–	–	–
O=C(O)C[C@H](NC(=O)[C@H](CC(=O)O)NC(=O)[C@H](CC(=O)O)NC(=O)[C@H](CC(=O)O)NC(=O)Cn1cc(F)c(=O)[nH]c1=O)C(=O)O ({Acetyl(5-fluorouracil-1-yl)}-DDDD-OH)	14.3	40.2	–	–	–	–	–	–	–	–	–	–	–	–	–	–
O=C(O)C[C@H](NC(=O)[C@H](CC(=O)O)NC(=O)[C@H](CC(=O)O)NC(=O)[C@H](CC(=O)O)NC(=O)[C@H](CC(=O)O)NC(=O)[C@H](CC(=O)O)NC(=O)CCC(=O)OCn1cc(F)c(=O)[nH]c1=O)C(=O)O (X1-DDDDDD-OH)	37.8	69.7	60.3	Active	80	Active	Active	> 64	51100	6.75	32.2	Active	90100	> 64	–	–
O=c1[nH]cc(F)c(=O)[nH]1 [FLUOROURACIL]	0	0	–	–	–	Active	–	8	–	4.36	24.1	Active	76600	4	–	–
O=C(O)C[C@H](NC(=O)[C@H](CC(=O)O)NC(=O)[C@H](CC(=O)O)NC(=O)[C@H](CC(=O)O)NC(=O)CCC(=O)OCn1cc(F)c(=O)[nH]c1=O)C(=O)O (X1-DDDD-OH)	16.6	42.5	–	–	–	–	–	–	–	–	–	–	–	–	–	–
O=C(O)C[C@H](NC(=O)[C@H](CC(=O)O)NC(=O)[C@H](CC(=O)O)NC(=O)[C@H](CC(=O)O)NC(=O)[C@H](CC(=O)O)NC(=O)[C@H](CC(=O)O)NC(=O)Cn1cc(F)c(=O)[nH]c1=O)C(=O)O ({Acetyl(5-fluorouracil-1-yl)}-DDDDDD-OH)	31.4	62.7	47.4	Active	60	Active	Active	> 64	42400	4.36	24.1	Active	76600	> 64	5	3.2
O=C(O)C[C@H](NC(=O)[C@H](CC(=O)O)NC(=O)[C@H](CC(=O)O)NC(=O)[C@H](CC(=O)O)NC(=O)[C@H](CC(=O)O)NC(=O)CCC(=O)OCn1cc(F)c(=O)[nH]c1=O)C(=O)O (X1-DDDDD-OH)	13.4	25.5	–	–	–	–	–	–	–	–	–	–	–	–	–	–
O=C(O)C[C@H](NC(=O)[C@H](CC(=O)O)NC(=O)[C@H](CC(=O)O)NC(=O)[C@H](CC(=O)O)NC(=O)[C@H](CC(=O)O)NC(=O)Cn1cc(F)c(=O)[nH]c1=O)C(=O)O ({Acetyl(5-fluorouracil-1-yl)}-DDDDD-OH)	11.6	19.8	–	–	–	–	–	–	–	–	–	–	–	–	–	–
